Results from PMC4780734 (International Journal of Nanomedicine, 2016).
Entries after “also recorded” stand apart in the source; their conditions may differ.

What was measured:
[1] = Pharmacokinetic study after single IV injection; assay type: in vivo, male Sprague–Dawley rats
In vitro release of = assay type: physicochemical; conditions: for accumulated amount of released (dach)Pt(II): pH 7.4, 37°C
Method in brief: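 Conjugate solution (2 mg/mL) was dialysed in cellulose tubing (MWCO 2,000 Da) against phosphate buffer at pH 5.4 or 7.4, at 37°C with stirring at 100 rpm under sink conditions. Dialysate was sampled at set times over 10 days. Released Pt was measured by ICP-MS and expressed as cumulative % of total loaded (dach)Pt.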

male ICR mice = test: Acute toxicity study; assay type: in vivo
[2] = Bioimaging of Pt in mouse kidney by laser ablation ICP-MS; assay type: in vivo; conditions: listed as PP
Method in brief: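 Mouse kidneys were dissected at 2, 12 and 24 h after IV injection, following the biodistribution procedure. Reference drug was dosed to match on (dach)Pt content. Kidneys were cryostat-sectioned at 100 μm and dried at room temperature. Pt was mapped by femtosecond laser ablation ICP-MS.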

[3] = tested on: gastric tumor cell line (MKN-28); test: Nude mouse xenograft trial; assay type: in vivo, BALB/C nude mice
Method in brief: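 MKN-28 xenografts were grown in BALB/C nude mice (5 weeks, 15–20 g). Test and reference drugs were dosed to equal (dach)Pt content, at 8 mg (dach)Pt/kg, and reference drug was also given at 16 mg (dach)Pt/kg. Tumour growth and body weight were monitored.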

[4] = Lower critical solution temperature; assay type: physicochemical
[5] = tested on: non-small-cell lung carcinoma A549 cells; test: Biodistribution of Cy5.5-labeled PP by ex vivo imaging in tumor-bearing mice; set-up: species or system BALB/C nude mice; conditions: Cy5.5-labeled PP 60 mg/kg IV
Method in brief: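 BALB/C nude mice (5 weeks, 15–20 g) were acclimatised for 4 days. A549 cells (1×10^7 in serum-free RPMI 1640) were injected s.c. into the right flank. After 2 weeks, with tumours at 250–300 mm3, mice received the Cy5.5-labelled conjugate (60 mg/kg in saline) IV via the tail vein. Mice were killed at 12, 24, 48 and 72 h, with blood taken by cardiac puncture. Tumour, muscle, liver, kidney, spleen, lung and blood were imaged by CCD camera through a 680–720 nm Cy5.5 emission filter.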

[6] = Critical aggregation concentration by fluorescence pyrene method; assay type: physicochemical; conditions: in saline
[7] = Clearance study of Cy5.5-labeled PP from major organs by ex vivo imaging; assay type: in vivo, BALB/C nude mice; conditions: Cy5.5-labeled PP 300 mg/kg IV, mice without tumor, postinjection
Method in brief: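 Tumour-free BALB/C nude mice (n=30; 5 weeks, 15–20 g; acclimatised 4 days) received the Cy5.5-labelled conjugate at 300 mg/kg IV via the tail vein. Mice were killed at short intervals during week 1, then weekly. Dissected organs were imaged by CCD camera through a 680–720 nm Cy5.5 filter until each organ's intensity fell below that of a blank organ.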

[8] = Solubility of the isolated solid; assay type: physicochemical; conditions: light yellow solid
[9] = Particle size distribution by dynamic light scattering; assay type: physicochemical; conditions: hydrodynamic size

O=C1[O][Pt]2([NH][C@@H]3CCCC[C@H]3[NH]2)[O]C1=O [Oxaliplatin, oxaliplatin, reference compound]
AUC ([1]; single IV 1 mg (dach)Pt/kg, male rats, listed as OX): 2,320.4 ng h/mL

[NP(MPEG550)(AE)(AA)Pt(dach)]n [Polyplatin]
accumulated amount of platinum released (In vitro release of; pH 5.4, 37°C, 10 days): 98%
accumulated amount of released (dach)Pt(II) (In vitro release of; 24 hours): 18%
accumulated amount of released (dach)Pt(II) (In vitro release of; 10 days): 72%
body weight change depending on the dose (male ICR mice; 5, 50, 300 and 2,000 mg/kg IV, 14 days): no considerable difference in body weight change
LD50 (male ICR mice; IV in saline, ICR mice, 14 days observation): more than 2000 mg/kg
excretion of platinum from kidney ([2]; 12 and 24 hours postinjection): more rapidly excreted than monomeric OX
platinum distribution/accumulation in kidney ([2]; 2 hours postinjection, same dose based on (dach)Pt content): accumulates much less in kidney; also recorded: much less and relatively homogeneous distribution; also recorded: accumulated much less in the kidney
antitumor activity ([3]; 8 mg (dach)Pt/kg IV on days 1, 5, 9, MKN-28 xenograft): comparable to OX
death of test mice ([3]; 16 mg (dach)Pt/kg IV, MKN-28 xenograft): without any death
antitumor efficacy compared with OX, overall ([3]; MKN-28 xenograft, listed as PP): remarkably higher antitumor activity
systemic toxicity compared with OX ([3]; MKN-28 xenograft, listed as PP): lower systemic toxicity; also recorded: low systemic toxicity
antitumor activity ([3]; double dose of 16 mg (dach)Pt/kg IV on days 1, 5, 9, MKN-28 xenograft, listed as PP): much better activity
body weight changes ([3]; low and high doses, during the drug injection period (days 1, 5, and 9)): nearly no body weight changes
clearance time relative to OX ([1]; PP (6.3 mL/h) compared with OX (116.36 mL/h)): about 18 times
half-life of the β phase relative to OX ([1]; PP compared with OX, rats): more than twice longer
t1/2 β ([1]; single IV 1 mg (dach)Pt/kg, male rats, listed as PP): 13.3 h
Lower critical solution temperature (LCST) ([4]; 5% solution): higher than 100 °C
Lower critical solution temperature (LCST) ([4]; given with the synthesis): > 100 °C
plasma concentration course (fluorescence) ([5]; 12 to 72 hours postinjection): decrease slowly
tumor accumulation / tumor selectivity ([5]; A549 tumor-bearing mice, EPR effect, listed as PP): high tumor selectivity
time of maximum concentration in tumor ([5]; A549 tumor-bearing mice, postinjection): 48 h
tumor-to-tissue ratio, maximum value ([5]; at 48 hours postinjection): 12
critical aggregation concentration (CAC) [6]: 18.5 mg/L
critical aggregation concentration (CAC) ([6]; unit as printed in b33): 18.5 mg/L
time to clearance from all the major organs including the liver [7]: about 4 weeks
solubility [8]: soluble in water and polar organic solvents
mean diameter [9]: 55.1 nm
